Laboratory results published in ChEMBL document CHEMBL4765256, “Structural features and functional activities of benzimidazoles as NOD2 antagonists” (Eur J Med Chem, 2020).
Active and inactive are the calls of the source. The rule behind the calls is not given here.

Assays:
HEK293 [1] = assay: Cytotoxicity against human HEK293 cells expressing human NOD2 assessed as reduction in metabolic activity at 20 uM incubated for 18 hrs by MTS assay; format: ADME, cell-based; conditions: hek293, 18 h
In short: (§1)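 HEK-Blue NOD1 or NOD2 cells seeded at 1 × 10^4 cells/well in triplicate. Treated 18 h with 20 µM compound or 0.1% DMSO vehicle. Metabolic activity read by MTS (CellTiter 96 AQueous One) and expressed relative to vehicle control. Mean ± SD of three biological replicates.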

[2] = molecular target: T1, Nucleotide-binding oligomerization domain-containing protein 2 (Homo sapiens, UniProt Q9HC29); assay: Antagonist activity at human NOD2 expressed in HEK293 cells assessed as reduction in MDP-induced NF-kappaB activation preincubated for 1 hr followed by MDP stimulation and measured after 18 hrs by SEAP reporter gene based spectrophotometric analysis; format: cell-based
In short: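 Dose–response in HEK-Blue NOD2 and NOD1 cells (5 × 10^5 cells/mL): 1 h pre-treatment with 0.3125–20 µM antagonist, then 2 µM MDP or 100 nM C12-iE-DAP respectively, 18 h incubation. SEAP absorbance read at 620 nm. IC50 fitted by non-linear regression. Duplicates, three biological replicates, DMSO ≤0.1%.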

HEK293 [3] = assay: Cytotoxicity against human HEK293 cells expressing human NOD1 assessed as reduction in metabolic activity at 20 uM incubated for 18 hrs by MTS assay; format: ADME, cell-based; conditions: hek293, 18 h; in short: as §1
[4] = molecular target: T2, Nucleotide-binding oligomerization domain-containing protein 1 (Homo sapiens, UniProt Q9Y239); assay: Antagonist activity at human NOD1 expressed in HEK293 cells assessed as reduction in C12-iE-DAP-induced NF-kappaB activation preincubated for 1 hr followed by C12-iE-DAP stimulation and measured after 18 hrs by SEAP reporter gene based spectrophotometric analysis; format: cell-based
T2 sequence (Q9Y239 whole entry): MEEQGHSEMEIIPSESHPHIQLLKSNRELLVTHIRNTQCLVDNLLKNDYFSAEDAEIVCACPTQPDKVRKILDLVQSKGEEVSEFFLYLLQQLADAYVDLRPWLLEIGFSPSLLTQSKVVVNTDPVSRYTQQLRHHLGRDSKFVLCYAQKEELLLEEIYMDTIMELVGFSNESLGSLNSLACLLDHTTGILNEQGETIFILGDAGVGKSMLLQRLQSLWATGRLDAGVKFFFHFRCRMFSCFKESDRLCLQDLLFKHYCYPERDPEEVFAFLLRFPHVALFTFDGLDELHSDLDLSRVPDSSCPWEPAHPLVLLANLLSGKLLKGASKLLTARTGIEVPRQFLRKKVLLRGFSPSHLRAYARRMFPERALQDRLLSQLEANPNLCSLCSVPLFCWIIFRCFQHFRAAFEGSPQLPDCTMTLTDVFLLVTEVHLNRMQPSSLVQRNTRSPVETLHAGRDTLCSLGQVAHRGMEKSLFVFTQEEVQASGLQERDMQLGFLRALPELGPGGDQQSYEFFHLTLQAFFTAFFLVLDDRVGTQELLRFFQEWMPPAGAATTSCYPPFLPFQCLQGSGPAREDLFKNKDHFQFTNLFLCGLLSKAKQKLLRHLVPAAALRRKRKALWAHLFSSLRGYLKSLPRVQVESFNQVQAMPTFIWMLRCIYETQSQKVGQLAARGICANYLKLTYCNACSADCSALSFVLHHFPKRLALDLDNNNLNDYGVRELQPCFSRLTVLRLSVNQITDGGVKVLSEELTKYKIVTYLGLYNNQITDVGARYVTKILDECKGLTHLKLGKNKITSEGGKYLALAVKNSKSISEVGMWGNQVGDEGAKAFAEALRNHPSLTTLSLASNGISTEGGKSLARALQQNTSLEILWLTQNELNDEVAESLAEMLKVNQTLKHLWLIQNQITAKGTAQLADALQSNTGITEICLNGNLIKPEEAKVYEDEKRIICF

[5] = molecular target: T3, Nucleotide-binding oligomerization domain-containing protein 1 (Homo sapiens) (UniProt Q9Y239); assay: Antagonist activity at human NOD1 expressed in HEK293 cells assessed as reduction in C12-iE-DAP-induced NF-kappaB activation at 10 uM preincubated for 1 hr followed by C12-iE-DAP stimulation and measured after 18 hrs by SEAP reporter gene based spectrophotometric analysis; format: cell-based; conditions: time 19.0 hrs
T3 sequence (whole entry): T2 sequence (Q9Y239 whole entry)
In short: (§2)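 HEK-Blue NOD1 or NOD2 reporter cells (5 × 10^5 cells/mL, passages 7–12) pre-treated 1 h with 10 µM compound. Then 100 nM C12-iE-DAP (NOD1) or 2 µM MDP (NOD2) for 18 h at 37 °C, 5% CO2. Secreted SEAP read at 620 nm. DMSO ≤0.1% vehicle control. Duplicates, three biological replicates.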

[6] = molecular target: T1, Nucleotide-binding oligomerization domain-containing protein 2; assay: Antagonist activity at human NOD2 expressed in HEK293 cells assessed as reduction in MDP-induced NF-kappaB activation at 10 uM preincubated for 1 hr followed by MDP stimulation and measured after 18 hrs by SEAP reporter gene based spectrophotometric analysis; format: cell-based; conditions: time 19.0 hrs; in short: as §2

T1 sequence (Q9HC29 whole entry, the tested form may be a part): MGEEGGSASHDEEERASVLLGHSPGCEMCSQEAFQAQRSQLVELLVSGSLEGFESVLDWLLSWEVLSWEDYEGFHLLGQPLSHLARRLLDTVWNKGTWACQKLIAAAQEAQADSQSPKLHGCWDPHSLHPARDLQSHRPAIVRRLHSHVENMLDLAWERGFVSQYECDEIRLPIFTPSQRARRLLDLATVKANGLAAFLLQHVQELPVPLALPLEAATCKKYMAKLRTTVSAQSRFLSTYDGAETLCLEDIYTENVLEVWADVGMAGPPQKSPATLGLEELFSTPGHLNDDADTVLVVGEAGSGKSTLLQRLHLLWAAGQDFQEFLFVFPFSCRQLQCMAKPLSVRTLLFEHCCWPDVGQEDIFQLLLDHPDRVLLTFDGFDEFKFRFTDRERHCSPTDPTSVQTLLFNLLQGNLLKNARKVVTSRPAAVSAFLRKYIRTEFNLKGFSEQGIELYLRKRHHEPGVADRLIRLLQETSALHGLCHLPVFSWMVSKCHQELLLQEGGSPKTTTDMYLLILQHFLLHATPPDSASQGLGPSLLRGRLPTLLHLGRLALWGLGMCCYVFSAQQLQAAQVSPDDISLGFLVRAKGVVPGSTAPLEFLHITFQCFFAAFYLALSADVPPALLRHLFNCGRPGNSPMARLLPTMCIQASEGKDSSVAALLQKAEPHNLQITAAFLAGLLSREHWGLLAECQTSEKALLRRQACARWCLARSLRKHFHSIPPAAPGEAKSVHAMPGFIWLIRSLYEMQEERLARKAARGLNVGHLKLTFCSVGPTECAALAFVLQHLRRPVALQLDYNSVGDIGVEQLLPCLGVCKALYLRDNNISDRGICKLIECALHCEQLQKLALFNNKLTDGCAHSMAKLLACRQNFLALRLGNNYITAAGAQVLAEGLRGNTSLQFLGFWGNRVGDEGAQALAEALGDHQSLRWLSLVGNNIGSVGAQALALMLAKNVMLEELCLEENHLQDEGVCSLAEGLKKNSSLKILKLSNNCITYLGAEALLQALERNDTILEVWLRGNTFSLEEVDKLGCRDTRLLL

Structure (SMILES)	Activity (HEK293 [1])	IC50 ([2]; read-out: IC50) [µM]	Activity (HEK293 [3])	IC50 [4] [µM]	Activity ([5]; filed as antagonist)	Activity ([6]; filed as antagonist)	Activity [5]	Activity [6]	IC50 ([2]; hek293)
CN(CCCc1nc2ccccc2n1CC(=O)Nc1ccc2c(c1)CCC2)S(=O)(=O)c1ccccc1	Non-Toxic	5.08	Non-Toxic	1.66					
O=C(CCc1nc2ccccc2n1CC(=O)Nc1ccc2c(c1)CCC2)Nc1ccccc1	Non-Toxic	8.8	Non-Toxic	12.4	Active	Active			
O=C(Cn1c(CCNCc2ccncc2)nc2ccccc21)Nc1ccc2c(c1)CCC2	Non-Toxic	22.9	Non-Toxic	27.8			inactive	inactive	
CN(C)c1cccc2c(S(=O)(=O)N(C)CCc3nc4ccccc4n3CC(=O)Nc3ccc4c(c3)CCC4)cccc12	Non-Toxic	> 20	Non-Toxic	3.08					
CN(CCc1nc2ccccc2n1CC(=O)Nc1ccc2c(c1)CCC2)S(=O)(=O)c1ccccc1	Non-Toxic	0.63	Non-Toxic	2.56					
Cl.O=C(Cn1c(CCNC(=O)C2CCNCC2)nc2ccccc21)Nc1ccc2c(c1)CCC2	Non-Toxic		Non-Toxic				inactive	inactive	
O=C(Cn1c(CCNC(=O)c2cccnc2)nc2ccccc21)Nc1ccc2c(c1)CCC2	Non-Toxic		Non-Toxic				inactive	inactive	Not Active
O=C(Cn1c(CCNC(=O)c2ccncc2)nc2ccccc21)Nc1ccc2c(c1)CCC2	Non-Toxic		Non-Toxic				inactive	inactive	
O=C(Cn1c(CCNCc2ccccc2)nc2ccccc21)Nc1ccc2c(c1)CCC2	Toxic	4.76	Toxic	30.7	Active	Active			
O=C(Cc1ccncc1)NCCc1nc2ccccc2n1CC(=O)Nc1ccc2c(c1)CCC2	Non-Toxic	25.9	Non-Toxic	42.3			inactive	inactive	
CC(C)(C)OC(=O)N1CCC(C(=O)NCCc2nc3ccccc3n2CC(=O)Nc2ccc3c(c2)CCC3)CC1	Non-Toxic	10.6	Non-Toxic	13.3	Active	Active			
O=C(Cn1c(CNC(=O)c2ccccc2)nc2ccccc21)Nc1ccc2c(c1)CCC2	Non-Toxic		Non-Toxic				inactive	inactive	
O=C(Cn1c(CCNS(=O)(=O)c2cccnc2)nc2ccccc21)Nc1ccc2c(c1)CCC2	Non-Toxic	16.4	Non-Toxic	32	Active	Active			
O=C(Cn1c(CCCNS(=O)(=O)c2ccccc2)nc2ccccc21)Nc1ccc2c(c1)CCC2	Non-Toxic	5.12	Non-Toxic	9.25					
